Here are results for 7 compounds from article PMC6239893 (Nature chemical biology, 2018).

Assay [1] relates to ai5γ intron with short exons (SE RNA). In words: Radioanalytic self-splicing assay. In kind it is biochemical, S. cerevisiae. The conditions noted are these: relative to lead compound; IC50 and Ki assays. Summed up:
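Internally ³²P-labelled ai5γ precursor with short exons (2 nM) self-spliced at 30 °C with a range of test compound concentrations. Buffer was 50 mM MOPS pH 7.5, 8 mM MgCl₂, 100 mM KCl. First-order splicing rates were fitted to k_obs = k_max/(1+[I]/K_i) to give K_i. Each determination was repeated 2–4 times; mean ± s.e.m.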

For assay [2], the system named is COX1 aI5γ group II intron. In words: Analysis of splicing in S. cerevisiae by qRT-PCR. In kind it is cell-based. The note with it: S. cerevisiae in YPGE, 4 h; 19 64 μg/mL, 18 32 μg/mL, 12 32 μg/mL, 3 64 μg/mL. A general note: Real-time PCR tracks product formation cycle by cycle.
The subject of assay [3] is ai5γ group II intron (D135 ribozyme). The experiment in a line: Fluorescent D135 ribozyme cleavage assay. The format is biochemical, S. cerevisiae. The note with it: compared with the parental molecule 7.
For assay [4], the system named is S. cerevisiae wild-type (NP40–36a) and intronless (XPM46) strains. The experiment in a line: S. cerevisiae growth assays, wild-type vs mtDNA intronless strain. The conditions noted are these: YPGE medium, 64 or 128 μg/mL. In kind it is cell-based. Summed up: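 Wild-type NP40–36a and mtDNA intronless XPM46 strains were grown overnight with shaking to mid-log phase in YPGE at 30 °C. Equal cell numbers were serially diluted 1:5 and plated on YPD or YPGE. Plates held DMSO or test compound at 64 or 128 µg/mL final. Plates grew at 30 °C for 1 day (YPD), 2 days (YPGE with DMSO) or 18 days (YPGE with compound). Done twice.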

Consider `O=C1/C(=C/c2ccc(O)c(O)c2)Oc2cc(O)cc(O)c21` [Compound 2], for which the “In vitro inhibitory activity in SAR (in words)” value (shortened to “In vitro inhibitory activity”) in assay [1] was “inactivated”.
In the case of `O=C1/C(=C/c2cc(O)cc(O)c2)Oc2cc(O)cc(O)c21` [Compound 3], in assay [2], the “Splicing of COX1 aI5γ group II intron in vivo (unspliced precursor, qRT-PCR)” value (from here on “Splicing of COX1 aI5γ group II intron”) was “inactive”.
For the compound `O=C(c1cc(O)c(O)c(O)c1)c1cc2ccccc2o1` [Compound 9], the “Increase in in vitro potency” value in assay [3] is on record as 2 fold.
Take `COc1ccc(CNC(=O)c2cc(O)c(O)c(O)c2)cc1OC` [Compound 10]: in assay [1], the “In vitro inhibitory activity” value is reported as “substantial loss of activity”.
Regarding `CCCCNS(=O)(=O)c1ccc(-c2ccc(-c3nc(-c4cc(O)c(O)c(O)c4)cs3)cc2)cc1` [Compound 11], the “In vitro inhibitory activity” value in assay [1] is “substantial loss of activity”.
On to `Cc1ccncc1-c1ccc2oc(C(=O)c3cc(O)c(O)c(O)c3)cc2c1` [Compound 12], for which, in assay [2], the “Splicing of COX1 aI5γ group II intron” value is on record as “inhibit splicing”.
`CC(=O)c1ccc(-c2ccc3oc(C(=O)c4cc(O)c(O)c(O)c4)cc3c2)cc1` [Compound 18]: in assay [2], the “Splicing of COX1 aI5γ group II intron” value was “inhibit splicing”. In assay [4], the “Growth of intronless strain versus wild-type strain in presence of compound” value is listed as “much more resistant”.
